PAD4 FP inh: blocks human protein arginine deiminase 4; recombinant PAD4, RCA probe fluorescence polarization; inhibition, % at 6.36 µM; 330,000 compounds, 0.41% hits; AID 485272;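 active = percent inhibition above a cutoff equal to the mean of all tested compounds plus 3 SD, cut at about 15% in these data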;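 note: 0% = PAD4 with RCA probe and DMSO and 100% = probe without PAD4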
SIAE inh: inhibitors of human sialic acid acetylesterase SIAE; 370,000 compounds, 0.69% hits; SIAE FP-Rh probe binding, fluorescence polarization; inhibition, % at 9.66 µM; Q9HAT2;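 active = inhibition above a cutoff: mean of compounds within the control limits plus 3 SD of those, cut at about 17% in these data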;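 note: 0% = plate median of compound wells and 100% = probe without SIAE protein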
GSTO1 inh: counter-screen for RBBP9 inhibitors: inhibitors of human GSTO1; P78417; recombinant GSTO1, activity-based probe fluorescence polarization; inhibition, % at 5.96 µM; 300,000 compounds, 1.1% hits; AID 1974;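 active = inhibition above the campaign mean inhibition plus 3 SD, cut at about 35% in these data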;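 note: 0% = GSTO1-1 with DMSO and 100% = wells lacking GSTO1-1 enzyme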
RBBP9 inhibitor: inhibitors of human serine hydrolase RBBP9; recombinant RBBP9, FP-Rh probe fluorescence polarization; inhibition, % at 7.94 µM; AID 1515; O75884; 220,000 compounds, 0.2% hits;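 active = inhibition above the campaign mean of all tested compounds plus 3 SD, cut at about 14% in these data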;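 note: plate controls were DMSO wells with RBBP9 for no effect and wells lacking RBBP9 protein for full effect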
Target sequence (O75884 whole entry, looked up): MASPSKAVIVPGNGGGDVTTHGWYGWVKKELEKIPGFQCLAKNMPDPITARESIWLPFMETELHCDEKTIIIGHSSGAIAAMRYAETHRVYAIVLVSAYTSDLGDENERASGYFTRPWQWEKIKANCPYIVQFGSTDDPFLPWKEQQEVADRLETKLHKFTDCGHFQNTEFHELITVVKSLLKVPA
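system = RBBP9 protein | input = RBBP9 at 2.5 µM in dispensed solution, before mixing | measured by = fluorescence polarization (mP), excitation 525 nm, emission 598 nm | incubation = enzyme-compound preincubation 30 min, then probe labeling 45 min, 25 °C | buffer or medium = Tris-NaCl-Pluronic buffer, pH 8.0 | compound = single dose 7.94 µM | also added = FP-Rh probe, 375 nM dispensing solution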
PRMT1 FP inh: inhibitors of human PRMT1; AID 652257; 370,000 compounds, 1.3% hits; inhibition, % at 2.79 µM; recombinant PRMT1, activity-based probe fluorescence polarization;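 active = inhibition above about 21% made by adding two undisclosed values, limit read from the data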
Target sequence (Q99873 whole entry, looked up): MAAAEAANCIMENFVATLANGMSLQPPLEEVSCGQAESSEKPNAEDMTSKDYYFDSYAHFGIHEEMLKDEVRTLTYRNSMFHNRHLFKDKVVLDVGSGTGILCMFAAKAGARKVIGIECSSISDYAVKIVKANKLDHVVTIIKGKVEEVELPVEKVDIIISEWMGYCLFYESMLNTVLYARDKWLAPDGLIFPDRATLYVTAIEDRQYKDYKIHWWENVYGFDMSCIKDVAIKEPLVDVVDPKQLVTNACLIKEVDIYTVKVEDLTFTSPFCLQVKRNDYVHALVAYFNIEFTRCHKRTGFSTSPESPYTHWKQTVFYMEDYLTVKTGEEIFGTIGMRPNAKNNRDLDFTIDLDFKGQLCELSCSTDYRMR
PRMT1 confirm: confirmation of human PRMT1 inhibitors; 3,300 compounds, 42% hits; shares compounds with PRMT1 FP inh; inhibition, % at 2.79 µM; AID 687036; recombinant His-PRMT1, activity-based probe fluorescence polarization;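 active = mean inhibition across replicates above the hit cutoff derived for the earlier primary screen, cut at about 22% in these data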
Numbers without * were called inactive; x = no result shown. This is a sample that favours compounds with a hit; in the whole collection about 2.7% have one here.

SMILES | PAD4 FP inh | SIAE inh | GSTO1 inh | RBBP9 inhibitor | PRMT1 FP inh | PRMT1 confirm
C=C1C(=O)C23C(O)C1CCC2C12COC3(O)C(O)C1C(C)(C)CCC2O (stereo not drawn) | x | 9 | x | x | 29* | 41*
COC(=O)c1c(NC(=O)c2ccco2)sc(C(=O)Nc2ccc(F)cc2)c1C | -3 | 0 | 0 | -9 | -4 | x
CCNC(=O)C1CCCN(C(=O)Cc2cccs2)CC1 (stereo not drawn) | x | -3 | x | x | 3 | x
CC1CC(C)CN(S(=O)(=O)c2ccc(C(=O)N(c3ccccn3)C3CCCCC3)cc2)C1 (stereo not drawn) | -4 | -3 | 8 | -8 | 0 | x
COc1ccc(-c2ccc(CCC(=O)O)o2)cc1 | -4 | 10 | 2 | -12 | 58* | 5
Cc1ccc(S(=O)(=O)N2CCOCC2)cc1C(=O)NCCN1C(=O)S/C(=C\c2ccccc2Cl)C1=O | -3 | -6 | 6 | -4 | 2 | x
O=C1CCCc2c1sc1nc3n(c(=O)c21)CCCCC3 | 0 | -2 | -2 | -1 | 1 | x
COc1ccc(C(C#N)=C2C=CC(=NO)C=C2)cc1 | 3 | -12 | -1 | -14 | 28* | 6
CCOc1ccc2[nH]c(=O)c(CN(Cc3ccco3)C(=O)c3ccc(Br)cc3)cc2c1 | x | -5 | x | -1 | 36* | 0
CC1(C)Cc2nc3sc4c(SCC(=O)NCc5ccco5)ncnc4c3cc2CO1 | 2 | -4 | -23 | -10 | 1 | x
N#C/C(=C\c1ccc([N+](=O)[O-])o1)C(=O)Nc1ccc(F)cc1 | -16 | -2 | 6 | -4 | 31* | 11
Cc1cc2nc3c(=O)[nH]c(=O)[nH]c3nc2c([N+](=O)[O-])c1N | x | 12 | x | 1 | 79* | 112*
Cc1sc2ccccc2[n+]1CC(=O)O | 8 | 3 | -6 | -5 | 48* | 54*
COC(=O)c1c(NC(=O)CN2C(=O)C(=O)N(CC(C)C)C2=O)sc2c1CCCCC2 | -2 | 0 | 9 | -8 | 58* | 8
CCOC(=O)C1CCCN(C2CC(=O)N(c3cccc(C)c3)C2=O)C1 (stereo not drawn) | -6 | 2 | 0 | 6 | 63* | 10
Cn1nccc1C(=O)N1CCN(c2ncccn2)CC1 | -2 | 6 | 4 | 2 | -3 | x
CC(/C=N/n1c(COc2ccccc2)n[nH]c1=S)=C\c1ccccc1 | 0 | 8 | -6 | -8 | 27* | 5
O=C(Nc1cccc(S(=O)(=O)NC2=NCCCCC2)c1)c1cc(-c2ccccc2)nc2ccccc12 | 2 | -32 | 2 | -12 | 1 | x
Oc1ccc2ccccc2c1CNc1cnc2ccccc2c1 | -3 | -4 | 3 | 2 | 43* | 29*
O=C1CC(NC23CC4CC(CC(C4)C2)C3)C(=O)N1c1ccc2c(c1)OCO2 (stereo not drawn) | 5 | 1 | 1 | -10 | 65* | 13
Cn1c(=O)c2cn(-c3ccc4c(c3)OCCO4)cc2n(C)c1=O | -1 | 2 | 3 | -5 | -1 | x
COC(=O)c1c(NC(=O)C2Cc3ccccc3C(=O)O2)sc2c1CCCC2 (stereo not drawn) | -1 | -4 | -4 | -8 | -1 | x
Cc1cc(C)nc(S/C=C/C(=O)c2ccccc2F)n1 | -1 | 1 | 12 | -3 | 25* | 19
O=C(/C=C/c1ccco1)Nc1cccc(S(=O)(=O)N2CCOCC2)c1 | -4 | 6 | -3 | -7 | -1 | x
COc1ccc(NC(=O)CS(=O)(=O)c2cn(CC(=O)N3CCOCC3)c3ccccc23)cc1OC | 2 | 4 | 2 | x | 35* | 21*
SMILES | PAD4 FP inh | SIAE inh | GSTO1 inh | RBBP9 inhibitor | PRMT1 FP inh | PRMT1 confirm
O=C(CSC1=NCCN1)Nc1ccccc1[N+](=O)[O-] | -2 | 2 | 18 | -8 | 55* | 19
O=C(CCSc1ccccn1)c1ccccc1 | -10 | 11 | -1 | -2 | 52* | 24*
O=C(COc1ccc(C(=O)c2ccc(F)cc2)cc1)NCc1ccc(F)cc1 | -1 | 12 | 3 | -6 | -2 | x
Cc1ccc(Cl)cc1NC(=O)CSc1sc2c(O)cc(=O)[nH]c2c1C#N | 0 | -23 | 10 | x | 15 | x
Nc1nc(N)c(N=O)c(Nc2ccc(Cl)c(Cl)c2)n1 | x | 8 | x | x | 9 | x
Cc1cc(-n2c(C)cc(C(=O)CSc3ccccn3)c2C)no1 | -4 | 6 | x | x | 26* | 18
CCC(C)(C)n1nnnc1C(c1ccc(O)c(OC)c1)N1CCN(c2nc3ccccc3s2)CC1 (stereo not drawn) | -3 | 2 | 0 | 0 | 36* | 36*
COc1ccc(COC(=O)C2=C(C)NC(=O)NC2c2cccc(Br)c2)cc1 (stereo not drawn) | -3 | 6 | -38 | x | -3 | x
Cc1cc(C)cc(N2C(=O)CC(Sc3ncn[nH]3)C2=O)c1 (stereo not drawn) | -3 | 2 | 1 | -8 | 29* | 43*
CC(=O)Nc1ccc(S(=O)(=O)NCC(=O)NNC(=O)c2csc(N3CCOCC3)n2)cc1 | 6 | 0 | 1 | x | 52* | 14
C=CCn1c2ccccc2c2n[nH]c(=S)nc21 | x | 3 | x | x | 30* | 5
CN1C=CC2=C(C#N)C(N)C(C#N)(C#N)[C@H](c3ccccc3)[C@H]2C1 (stereo partly drawn) | 0 | 8 | 1 | -8 | 26* | 10
CC(C)=CCN1CCN(Cc2ccoc2)CC1CCO (stereo not drawn) | -3 | -1 | 6 | 0 | -1 | x
O=C(CSc1nccn(-c2cccc(F)c2)c1=O)Nc1ccc(Cl)cc1F | -1 | -5 | -6 | x | 75* | 69*
Cc1sc(NC(=O)c2ccccc2)c(C(=O)c2ccccc2)c1C | 0 | -1 | 0 | -5 | 30* | 8
CC1(C)CC(=O)C2=C(C1)Nc1[nH]c(=S)[nH]c(=O)c1C2c1ccccc1 (stereo not drawn) | 2 | -14 | 13 | -5 | 66* | 6
O=C(O)c1ccc(NNC(=S)Nc2cc(C(F)(F)F)ccc2Cl)cc1 | -8 | -1 | -10 | x | 27* | 12
COc1ccc(-c2cc(-c3ccco3)[nH]c(=O)c2C#N)cc1OC | -19 | 0 | 22 | -1 | 27* | 27*
Cc1cccc2nc(CSc3nc4cc([N+](=O)[O-])ccc4s3)cn12 | -3 | -13 | 4 | 2 | 53* | -3
CCCOc1ccc(N2C(=O)CC(N3CCCC(C(=O)N4CCCC4)C3)C2=O)cc1 (stereo not drawn) | -1 | -2 | 12 | -2 | 39* | 6
CCN(CC)S(=O)(=O)c1cccc(C(=O)OC2CCOC2=O)c1 (stereo not drawn) | -2 | 2 | 0 | x | 8 | x
Cc1ccc(CNC(=O)/C(C#N)=C/c2ccc(C)s2)cc1 | 2 | 1 | 4 | -2 | -3 | x

Assay outcomes as filed in PubChem.
